Source: ChEMBL document CHEMBL4371095, “Triazole-Based Inhibitors of the Wnt/β-Catenin Signaling Pathway Improve Glucose and Lipid Metabolisms in Diet-Induced Obese Mice” (J Med Chem, 2019)
Calls of active or inactive are those of the source. The rule behind the calls is not given here.

What was measured:
[1] = Inhibition of Wnt3a activated Wnt/beta-catenin signaling (unknown origin) expressed in HEK293 cells harboring TCF/LEF-responsive luciferase preincubated with cells followed by Wnt3a addition and measured after 24 hrs by luciferase reporter gene assay; assay type: cell-based; details: Homo sapiens
Procedure, shortened: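 HEK293 cells stably carrying TOPFlash/GFP were plated at 2000/well in DMEM with 10% FBS and kept overnight at 37 °C. Compound was pin-transferred, then recombinant human Wnt-3a was added (200 ng/mL working stock). After 24 h at 37 °C, ONE-Glo luminescence was read after 30 min. IC50 is mean ± SE from three independent experiments.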

HEK293 [2] = test: Growth inhibition of HEK293 cells harboring Wnt after 24 hrs by CellTiter-Fluor assay; assay type: cell-based; details: human, hek293, 24 h
Procedure, shortened: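 HEK293 cells stably carrying the TOPFlash reporter were plated at 2000/well in DMEM with 10% FBS and incubated overnight. Compound was added with recombinant human Wnt-3a, then incubated 24 h at 37 °C. CellTiter-Fluor reagent was added and fluorescence read after 30 min at 37 °C.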

HEK293 [3] = test: Inhibition of LiCl-activated Wnt/beta-catenin/Axin signaling (unknown origin) expressed in HEK293 cells assessed as degradation of beta-catenin by measuring decrease in beta-catenin protein expression after 24 hrs by Western blot method; assay type: cell-based; details: Homo sapiens
Procedure, shortened: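 HEK293 cells were treated with compound in the presence of lithium chloride for 24 h. Lysis buffer contained 10 mM HEPES, 100 μM EDTA, 10 mM KCl, 0.5% NP40 and inhibitors. Protein was quantified by BCA, resolved on 10% SDS-PAGE, and immunoblotted for β-catenin.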

[4] = Oral bioavailability in mouse; assay type: ADME, organism-based; details: in vivo
Axin-1 (Homo sapiens) = Axin-1 (Homo sapiens) (UniProt O15169); test: Stabilization of Axin1 in human HuH7 cells assessed as decrease in lipid accumulation at 5 uM after 36 hrs by nile red staining based fluorescence microscopic method; assay type: cell-based
Procedure, shortened: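 Huh7 cells on collagen I-coated coverslips were treated with 5 μM compound for 36 h, then with 200 μM sodium oleate for a further 12–16 h. Cells were stained with 1 μM Nile red in HBSS for 10 min at 37 °C in the dark and imaged by fluorescence microscopy at 552/636 nm.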

HEK293 [5] = test: Growth inhibition of unstimulated HEK293 cells up to 100 uM after 72 hrs by CellTiter-Fluor assay; assay type: cell-based; details: human, hek293, 72 h
Procedure, shortened: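 Unstimulated HEK293 cells were plated at 3.5×10^5/well and grown for 24 h, then incubated with compound for 72 h. Viability was read with CellTiter-Fluor.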

Axin-1 (Homo sapiens), sequence (O15169 whole entry): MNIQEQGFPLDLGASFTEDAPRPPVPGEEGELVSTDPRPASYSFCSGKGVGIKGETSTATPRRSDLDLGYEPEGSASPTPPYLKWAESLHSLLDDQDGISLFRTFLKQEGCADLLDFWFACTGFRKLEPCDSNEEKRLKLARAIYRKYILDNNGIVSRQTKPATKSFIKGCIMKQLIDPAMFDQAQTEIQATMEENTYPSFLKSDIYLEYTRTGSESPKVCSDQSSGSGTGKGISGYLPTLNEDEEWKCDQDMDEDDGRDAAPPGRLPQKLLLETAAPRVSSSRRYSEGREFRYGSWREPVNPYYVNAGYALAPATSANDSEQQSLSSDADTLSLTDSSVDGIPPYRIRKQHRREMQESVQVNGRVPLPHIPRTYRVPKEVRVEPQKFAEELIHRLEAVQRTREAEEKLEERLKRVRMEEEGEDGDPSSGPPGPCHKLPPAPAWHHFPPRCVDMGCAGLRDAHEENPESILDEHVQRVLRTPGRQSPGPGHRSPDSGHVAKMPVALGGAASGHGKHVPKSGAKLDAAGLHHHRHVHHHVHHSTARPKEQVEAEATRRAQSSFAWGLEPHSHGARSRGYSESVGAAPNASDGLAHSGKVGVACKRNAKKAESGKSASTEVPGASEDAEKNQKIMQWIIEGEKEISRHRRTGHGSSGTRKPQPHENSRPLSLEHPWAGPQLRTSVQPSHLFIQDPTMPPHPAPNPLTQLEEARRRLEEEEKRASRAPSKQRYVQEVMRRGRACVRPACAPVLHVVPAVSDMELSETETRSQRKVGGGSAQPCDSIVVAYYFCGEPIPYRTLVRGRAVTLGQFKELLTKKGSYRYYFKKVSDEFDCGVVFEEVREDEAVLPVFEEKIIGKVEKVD

| IC50 [1] [nM] | SMILES | growth inhibition (GI) (HEK293 [2]) | further results |
| --- | --- | --- | --- |
| 5500 | Cc1c(C(=O)Nc2ccc3ccccc3n2)nnn1-c1cccc2ccccc12 | Non-Toxic | inhibition (HEK293 [3]): inactive |
| > 10000 | Cc1ccc(-n2nnc(C(=O)Nc3ccc4ccccc4n3)c2C)cc1 | Non-Toxic | – |
| 390 | Cc1c(C(=O)Nc2ccc3ccccc3n2)nnn1-c1ccccc1-c1ccccc1 | Non-Toxic | – |
| > 10000 | Cc1c(C(=O)Nc2ccc3ccccc3n2)nnn1-c1ccccc1C(N)=O | Non-Toxic | – |
| 270 | Cc1ccc(-n2nnc(C(=O)Nc3ccc4ccccc4n3)c2C)c(C)c1 | Non-Toxic | – |
| 1200 | Cc1ccccc1-n1nnc(C(=O)Nc2ccc3cc(CN4CCCCC4)ccc3n2)c1C | Non-Toxic | – |
| 230 | Cc1ccccc1-n1nnc(C(=O)Nc2ccc3cc(CN4CCSCC4)ccc3n2)c1C | Non-Toxic | – |
| 8800 | CC(=O)c1ccccc1-n1nnc(C(=O)Nc2ccc3ccccc3n2)c1C | Non-Toxic | – |
| 750 | Cc1cc(/C=C/c2ccc3cc(N(C)C)ccc3[n+]2C)c(C)n1-c1ccccc1 [PYRVINIUM] | – | bioavailability [4]: < 1% |
| > 10000 | Cc1cccc(-n2nnc(C(=O)Nc3ccc4ccccc4n3)c2C)c1 | Non-Toxic | – |
| 140 | Cc1cccc(-n2nnc(C(=O)Nc3ccc4ccccc4n3)c2C)c1C | Non-Toxic | – |
| 1300 | Cc1ccccc1-n1nnc(C(=O)Nc2ccc3cc(CN4CCOCC4)ccc3n2)c1C | Non-Toxic | – |
| 830 | Cc1ccccc1-n1nnc(C(=O)Nc2ccc3cc(Br)ccc3n2)c1C | Non-Toxic | – |
| 4900 | Cc1ccccc1-n1nnc(C(=O)Nc2ccc3ccccc3c2)c1C | Non-Toxic | – |
| 18 | COc1ccccc1-n1nnc(C(=O)Nc2ccc3ccccc3n2)c1C | Non-Toxic | – |
| 34 | Cc1c(C(=O)Nc2ccc3ccccc3n2)nnn1-c1ccccc1C#N | Non-Toxic | – |
| 4.7 | CCc1c(C(=O)Nc2ccc3ccccc3n2)nnn1-c1ccccc1F | Non-Toxic | – |
| 7.6 | Cc1c(C(=O)Nc2ccc3ccccc3n2)nnn1-c1ccccc1Br | Non-Toxic | – |
| 25 | CC(C)c1c(C(=O)Nc2ccc3ccccc3n2)nnn1-c1ccccc1F | Non-Toxic | – |
| – | Oc1nc(-c2ccc(C(F)(F)F)cc2)nc2c1CSCC2 | – | Activity (Axin-1 (Homo sapiens)): Active |
| 1900 | Cc1c(C(=O)Nc2ccc3ccccc3n2)nnn1-c1ccccc1N1CCOCC1 | Non-Toxic | – |
| 1.2 | Cc1c(C(=O)Nc2ccc3ccccc3n2)nnn1-c1ccccc1F | Non-Toxic | growth inhibition (GI) (HEK293 [5]): Toxic |
